Experimental data reported in PubChem BioAssay.
Calls of active or inactive are those of the source.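 The calls were made as follows, unless noted: active = compounds giving at least 50% inhibition in the cell-based MKP-3 phosphatase rescue imaging test; inactive = the rest.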

Columns and labels:
[1] = inhibitors of TNFa-induced NFkB p65 translocation, primary screen, imaging, HUVEC, MLSMR starter and 10KST1 sets (AID 438;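 active = inhibition above 20% together with a positive visual image hit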;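 also: compound added about 3h40 before a 20 min TNFalpha stimulation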;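 as to inhibition: signal is the nuclear over cytoplasmic p65 intensity ratio per well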); conditions: HUVEC TNFa-induced p65 nuclear translocation; cell count: measured here: nuclei count (cytotoxicity indicator), at 2.08 µM; inhibition: at 2 µM, stronger effect = higher value, 0% TNFa-plus-vehicle, 100% no-TNFa wells
[2] = endothelial E-selectin expression blockers – imaging, HUVEC, immunofluorescence, MLSMR starter and 10KST1 sets, primary screen (AID 487;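 active = visually confirmed hit in the image check and inhibition above 20%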;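 as to inhibition: signal is fraction of cell area covered by stained E-selectin grains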;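 as to nuclei count: 100% = median nuclei count of all wells on the same plate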); conditions: HUVEC TNFalpha-induced E-selectin immunofluorescence imaging, at 2 µM; inhibition: stronger effect = higher value; nuclei count: measured here: cell number, toxicity
[3] = Primary imaging screen for DUSP6 inhibitors that restore phospho-Erk in transfected HeLa cells, chemical complementation (AID 609); conditions: HeLa MKP-3 transfected, phospho-Erk imaging KS statistic, at 10 µM, cells stimulated with TPA for 15 min;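 as to inhibition: phospho-Erk level distribution per well compared with pooled transfected vehicle control wells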
[4] = target: Dual specificity protein phosphatase 6 (Homo sapiens) (UniProt Q16828); assay: as above; conditions: HeLa MKP-3 transfected, phospho-Erk imaging KS statistic; at 10 µM; stronger effect = higher value; cells stimulated with TPA for 15 min
Chain of Dual specificity protein phosphatase 6 (Homo sapiens) (Q16828 whole entry, looked up): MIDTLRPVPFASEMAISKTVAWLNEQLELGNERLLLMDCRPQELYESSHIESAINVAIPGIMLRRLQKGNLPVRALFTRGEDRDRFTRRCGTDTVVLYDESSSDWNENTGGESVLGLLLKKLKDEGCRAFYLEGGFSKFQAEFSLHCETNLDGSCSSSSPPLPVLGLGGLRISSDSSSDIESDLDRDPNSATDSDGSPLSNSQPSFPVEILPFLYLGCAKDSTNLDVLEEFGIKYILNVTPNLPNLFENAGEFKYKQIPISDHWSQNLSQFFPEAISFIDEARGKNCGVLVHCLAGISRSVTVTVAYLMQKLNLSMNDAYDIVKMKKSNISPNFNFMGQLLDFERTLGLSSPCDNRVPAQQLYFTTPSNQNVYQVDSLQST

[5] = target: Voltage-gated potassium channel subunit beta-2 (Rattus norvegicus) (UniProt P62483); assay: inhibitors of rat Kvbeta2 reductase activity – biochemical, NADPH fluorescence, primary screen (AID 622;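 active = fluorescence slope higher than the sample average by over 3 SD, cut at about -0.22 in these data, passing the limit was not always enough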;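 also: slope of raw intensity against log time taken from 70 to 1610 s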); conditions: recombinant KvBeta, 4-cyanobenzaldehyde reduction, at 10 µM, stronger effect = higher value
Chain of Voltage-gated potassium channel subunit beta-2 (Rattus norvegicus) (P62483 whole entry, looked up): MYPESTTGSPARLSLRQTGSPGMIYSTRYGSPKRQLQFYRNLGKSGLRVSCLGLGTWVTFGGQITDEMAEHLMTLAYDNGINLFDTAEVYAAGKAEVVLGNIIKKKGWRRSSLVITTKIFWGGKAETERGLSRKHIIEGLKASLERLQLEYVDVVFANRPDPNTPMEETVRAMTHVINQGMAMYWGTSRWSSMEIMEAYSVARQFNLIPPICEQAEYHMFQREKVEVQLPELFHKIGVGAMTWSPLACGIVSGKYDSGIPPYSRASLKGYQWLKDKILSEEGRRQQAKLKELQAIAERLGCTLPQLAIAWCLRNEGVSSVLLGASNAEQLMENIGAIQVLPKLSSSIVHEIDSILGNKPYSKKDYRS

[6] = target: Voltage-gated potassium channel subunit beta-2 (Rattus norvegicus) (UniProt P62483); assay: enhancers of rat Kvbeta2 NADPH turnover – biochemical, NADPH fluorescence, primary screen (AID 623;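 active = NADPH fluorescence slope more negative than the mean of all samples by about 3 SD, 99.7% confidence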;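 also: fluorescence intensity change per second fitted from 20 to 320 s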); conditions: Recombinant KvBeta, NADPH fluorescence decrease slope, 10 min; at 10 µM; stronger effect = lower value
[7] = target: Alpha-2C adrenergic receptor (Homo sapiens) (UniProt P18825); assay: compounds altering alpha2C-coupled GIRK flux – cell-based, HEK293 alpha2C/GIRK1/2, thallium flux, primary screen (AID 624;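 active = fluorescence slope after compound addition differing from the mean of all screened samples at 99.7% confidence, in either direction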;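 also: slope of fluorescence ratio to pre-addition baseline per second over 15 to 24 s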); conditions: thallium flux BTC fluorescence, at 10 µM, actives lie on both sides
Chain of Alpha-2C adrenergic receptor (Homo sapiens) (P18825 whole entry, looked up): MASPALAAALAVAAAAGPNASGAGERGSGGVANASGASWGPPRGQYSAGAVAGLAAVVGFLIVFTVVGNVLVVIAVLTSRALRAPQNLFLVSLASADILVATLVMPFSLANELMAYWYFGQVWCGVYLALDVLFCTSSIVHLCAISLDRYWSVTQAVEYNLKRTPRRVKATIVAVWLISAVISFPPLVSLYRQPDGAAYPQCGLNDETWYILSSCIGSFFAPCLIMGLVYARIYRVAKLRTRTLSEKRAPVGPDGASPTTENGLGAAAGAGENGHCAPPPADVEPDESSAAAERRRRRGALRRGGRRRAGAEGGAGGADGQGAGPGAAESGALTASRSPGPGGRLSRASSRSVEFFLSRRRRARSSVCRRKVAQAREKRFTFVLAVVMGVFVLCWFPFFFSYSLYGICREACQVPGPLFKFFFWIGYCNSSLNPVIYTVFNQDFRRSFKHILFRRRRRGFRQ

[8] = inhibitors of larval lipid processing in zebrafish, primary screen, whole organism, PED6 fluorescence, gall bladder and intestine (AID 686;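 active = a full or partial loss of lipid-probe fluorescence in the fish gall bladder, intestine or both, judged by eye; inactive = no fluorescence loss, or compound toxic to the fish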;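 also: larvae 5 to 7 days old with five fish per well; signal comes from phospholipase A2 cleavage of quenched PED6 carried via bile; overnight exposure to compound and PED6 before scoring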); conditions: Zebrafish larvae PED6 lipid processing, fluorescence scoring; screened at 20 µM (by protocol)
In short: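 Test system – live zebrafish larvae aged 5-7 days, whole organism · Buffer or medium – E3 fish medium · Reagent – quenched phospholipase substrate PED6, 100 nM final, ingested by larvae · Doses – 20 µM single dose · Incubation – overnight compound and PED6 incubation · Technique – visual fluorescence microscopy scoring of gall bladder, gut · Read-out basis – visual per-well fluorescence inhibition score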

[9] = loss of swimming-algae plug formation – whole organism, Chlamydomonas reinhardtii, WT vs cilia-less mutant, absorbance, 96-well, primary screen (AID 463189;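 active = inhibition at or above 50% relative to wild type and mutant plate controls; inactive = inhibition below 50%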;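 also: 0% = wild type cc124 cells in DMSO and 100% = ciliumless bld1 mutant cells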); conditions: Chlamydomonas reinhardtii gravitaxis, OD600 absorbance, 2 days; at 10 µM; stronger effect = higher value
[10] = measured here: cell density z-score
[11] = measured here: nuclear c-Myc green intensity z-score
[12] = measured here: nuclear pErk red intensity z-score, stronger effect = higher value

| Structure (SMILES) | cell count [1] | inhibition [1] | inhibition [2] | nuclei count [2] [%] | z-score [3, 10] | z-score [3, 11] | z-score [3, 12] | inhibition [4] | fluorescence slope [5] | NADPH fluorescence slope [6] | slope [7] | outcome [8] | inhibition [9] |
| --- | --- | --- | --- | --- | --- | --- | --- | --- | --- | --- | --- | --- | --- |
| CCc1cccc(C)c1N(C(=O)Cn1c(=O)[nH]c2ccccc21)C(C)COC (configuration not stated) | 362 | -2.1% (inactive) | -33.7% (inactive) | 97 | 0.81 | -0.372 | 0.826 | 5.57% (inactive) | -0.546 (inactive) | -4.3e-07 (inactive) | 0.00687 (inactive) | inactive | 32.6% (inactive) |
| O=c1c2c3c(sc2n2cnnc2n1Cc1ccccc1)CN(Cc1ccccc1)CC3 | 620 | -1.6% (inactive) | 66.2% (inactive) | 104 | 0.015 | 0.568 | 0.295 | 6.04% (inactive) | -0.427 (inactive) | -1.4e-05 (inactive) | 0.0049 (inactive) | inactive | 22.4% (inactive) |
| COc1ccc(OC)c(C2=Nn3c(nnc3-c3ccco3)SC2)c1 | 675 | 1.9% (inactive) | -139% (inactive) | 150 | -0.0454 | 1.22 | 0.484 | -2.47% (inactive) | -0.399 (inactive) | -0.000127 (inactive) | 0.00666 (inactive) | inactive | -10.3% (inactive) |
| COc1cc(C2CC(C(F)(F)F)n3ncc(C(=O)O)c3N2)cc(OC)c1OC (configuration not stated) | 515 | -6.9% (inactive) | 18.3% (inactive) | 119 | -0.754 | 0.674 | 1.11 | -2.07% (inactive) | -0.517 (inactive) | -9.9e-05 (inactive) | 0.0046 (inactive) | inactive | -0.326% (inactive) |
| COC(=O)CNc1nc(-c2cccnc2)nc2ccccc12 | 543 | -5.9% (inactive) | -23.5% (inactive) | 156 | -0.375 | 1.95 | 0.774 | -11.9% (inactive) | -0.327 (inactive) | 8.2e-06 (inactive) | 0.0052 (inactive) | inactive | -0.905% (inactive) |
| COC(=O)c1ccc(Cn2cnc3c(sc4nc(N5CCOCC5)c5c(c43)CCCC5)c2=O)o1 | 505 | 10.2% (inactive) | -144% (inactive) | 132 | -0.452 | 0.953 | 0.541 | -7.01% (inactive) | -0.47 (inactive) | -2.7e-05 (inactive) | 0.00736 (inactive) | inactive; toxic | 6.85% (inactive) |
| N#CC1=C(C=Nc2ccccc2O)CCC1 | 643 | -12.1% (inactive) | -13.8% (inactive) | 163 | -1.7 | -0.376 | 2.01 | -8.95% (inactive) | -0.416 (inactive) | -6.1e-05 (inactive) | 0.00456 (inactive) | inactive | 11.8% (inactive) |
| N#CC1=C(N)N2C(=C(C#N)C1c1ccccc1)Sc1ccccc12 (configuration not stated) | 653 | -14.8% (inactive) | 9.7% (inactive) | 116 | 1.49 | -0.461 | -0.35 | 17.7% (inactive) | -0.452 (inactive) | -9.4e-06 (inactive) | 0.0107 (inactive) | inactive | 44.9% (inactive) |
| CCCCCCn1c(C(C)O)nc2ccccc21 (configuration not stated) | 528 | -16.2% (inactive) | -111% (inactive) | 156 | 1.01 | -0.165 | -1.61 | 11.9% (inactive) | -0.5 (inactive) | -5.9e-05 (inactive) | 0.0045 (inactive) | inactive; toxic | 28% (inactive) |
| N#Cc1ccc(-c2cccnc2)nc1SCC(=O)Nc1sc2c(c1C#N)CCC2 | 539 | -25.4% (inactive) | -101% (inactive) | 144 | 0.414 | 0.682 | 0.527 | -9.66% (inactive) | -0.501 (inactive) | -5.3e-05 (inactive) | 0.00453 (inactive) | inactive | -0.076% (inactive) |
| COc1ccc(C(=O)N2CCC(N3CCN(c4ccccc4)CC3)CC2)cc1OC | 420 | -28.9% (inactive) | -222% (inactive) | 170 | 1.05 | -0.675 | -0.812 | 17.7% (inactive) | -0.348 (inactive) | 9.9e-06 (inactive) | 0.00411 (inactive) | inactive | 29.9% (inactive) |
| CCN(CC)c1ccc2cc(C(=O)Nc3ccccn3)c(=O)oc2c1 | 384 | -12% (inactive) | 0.4% (inactive) | 80.2 | -0.204 | 0.482 | 0.701 | -2.07% (inactive) | -0.433 (inactive) | -2.6e-05 (inactive) | 0 (inactive) | inactive | 20.3% (inactive) |
| COc1cccc(C2=CC(c3ccccc3)n3ncnc3N2)c1 (configuration not stated) | 565 | 3.2% (inactive) | 36.2% (inactive) | 163 | -0.222 | -0.0591 | 0.0878 | -8.76% (inactive) | -0.0434 (active) | -2e-07 (inactive) | 0.00478 (inactive) | inactive | 10.9% (inactive) |
| Cc1ccc(C2/C(=C(/O)c3ccc(OC(C)C)cc3)C(=O)C(=O)N2CCN2CCOCC2)cc1 (configuration not stated) | 526 | -2% (inactive) | 7.7% (inactive) | 166 | 0.417 | 1.31 | 0.598 | -2.91% (inactive) | -0.295 (inactive) | 1.7e-05 (inactive) | 0.00456 (inactive) | inactive | 2.83% (inactive) |
| CCOC(=O)c1cnc(SC2CC(=O)N(c3cccc(OC)c3)C2=O)nc1N (configuration not stated) | 591 | -4.7% (inactive) | -23.7% (inactive) | 155 | 0.0661 | -0.104 | -0.161 | -8.76% (inactive) | -0.317 (inactive) | -9.7e-06 (inactive) | 0.00504 (inactive) | inactive | -8.83% (inactive) |
| COc1ccc(C(=O)C(CN2CCCC2)c2ccccc2)cc1 (configuration not stated) | 653 | -4.3% (inactive) | 0.2% (inactive) | 178 | -0.885 | 0.507 | 1.21 | 1.75% (inactive) | -0.521 (inactive) | -8.7e-05 (inactive) | 0.00506 (inactive) | inactive | 5.7% (inactive) |
| CSC1=Nc2sc3c(c2C2=NCCN12)CC(C)(C)OC3 | 540 | -10.5% (inactive) | -3.3% (inactive) | 176 | -0.539 | 0.758 | -0.378 | 3.66% (inactive) | -0.508 (inactive) | -4.5e-05 (inactive) | 0.00474 (inactive) | inactive | 64.3% (active) |
| COC(=O)c1ccc(-c2sc3nc(N4CCOCC4)c4c(c3c2N)CC(C)(C)OC4)o1 | 595 | -19.5% (inactive) | -62.4% (inactive) | 153 | -1.25 | 1.71 | 2.19 | -0.624% (inactive) | -0.16 (inactive) | -2.4e-05 (inactive) | 0.00678 (inactive) | inactive | -4.84% (inactive) |
| Cc1nc2c(c(=O)n1CC1CCCO1)c1nc3ccccc3nc1n2CCC(C)C (configuration not stated) | 327 | -4.1% (inactive) | -30.1% (inactive) | 177 | 1.21 | -0.55 | 1.04 | -0.584% (inactive) | -0.381 (inactive) | -0.000104 (inactive) | 0.00821 (inactive) | inactive | 24.8% (inactive) |
| O=C(c1ccco1)N1CCN(CCOCCOc2cccc3ccccc23)CC1 | 473 | -5.4% (inactive) | -81.6% (inactive) | 121 | -1.67 | -0.183 | 1.98 | -2.07% (inactive) | -0.504 (inactive) | -0.000107 (inactive) | 0.00477 (inactive) | inactive | 16.4% (inactive) |
| CCOc1ccc(-n2c3nc4ccccc4nc3c3c(=O)n(Cc4ccco4)cnc32)cc1 | 381 | -13% (inactive) | -105% (inactive) | 171 | 0.174 | 0.579 | -1.27 | -7.01% (inactive) | -0.417 (inactive) | -0.000107 (inactive) | 0.00519 (inactive) | inactive | -0.886% (inactive) |
| CCN1CC=C2C(C#N)=C(N)C(C#N)(C#N)[C@H](c3cccc(OC)c3OC)[C@H]2C1 | 560 | -11.4% (inactive) | 26.9% (inactive) | 113 | 1.15 | 1.25 | -1.6 | -3.95% (inactive) | -0.449 (inactive) | -6e-06 (inactive) | -4.3e-17 (inactive) | inactive | -15.5% (inactive) |
| CN1C2C=C3C(C#N)=C(N)C(C#N)(C#N)[C@@H](c4ccsc4)[C@@H]3C1CC2 (some centres not stated) | 589 | -9.3% (inactive) | 24% (inactive) | 148 | 1.76 | -1 | -0.0532 | 28.1% (inactive) | -0.396 (inactive) | 4.1e-06 (inactive) | 0.00648 (inactive) | inactive | 6.82% (inactive) |
| Cc1ccc(C#N)c(SCc2cc3c(cc2Cl)OCO3)n1 | 538 | -31.1% (inactive) | -76.1% (inactive) | 159 | -0.24 | -0.891 | -0.243 | -2.47% (inactive) | -0.515 (inactive) | -6.3e-05 (inactive) | 0.00686 (inactive) | inactive | 28.8% (inactive) |
